Laboratory results: ChEMBL document CHEMBL1123886 (J Med Chem, 1987)
Activity calls are given as the source filed them. The rule behind the calls is not given here.

Assays:
P388/ADR [1] = experiment: Optimal dose required to inhibit the P388/ADR cells in vivo after intraperitoneal administration.; format: functional, Mus musculus; design: unit: mg/kg/day
P388 [2] = experiment: Percent increase in life span of the drug-treated tumor-bearing animals vs nontreated tumor-bearing controls with P388 leukemia cells.; format: functional, Mus musculus
Procedure, shortened: (§1)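 Groups of 6. Optimal dose is in mg/kg per day. ILSmax is the % lifespan increase over untreated tumor-bearing controls at the optimal dose; above 20% counted significant. Cures are 50-day survivors.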

L1210 = experiment: Ability to inhibit the growth of leukemia L1210 cells in vitro.; format: functional, cell-based; conditions: Mus musculus
Procedure, shortened: (§2)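 Cultured leukemia L1210 or human colon tumor HCT-8 cells were exposed to drug for 40 h.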

[3] = Lipophilicity (Rm).; format: physicochemical
P388/ADR [4] = experiment: Percent increase in life span, of the drug-treated tumor-bearing animals vs nontreated tumor-bearing controls with P388/ADR cells.; format: functional, Mus musculus; procedure, shortened: as §1
poly[d(A-T)] = experiment: Binding constant for poly[d(A-T)] by ethidium bromide displacement
P388 [5] = experiment: Optimal dose required to inhibit the P388 intraperitoneal administration.; format: functional, Mus musculus; design: unit: mg/kg/day
[6] = test system: Lewis lung carcinoma cell line; experiment: Percent increase in life span, of the drug-treated tumor-bearing animals vs nontreated tumor-bearing controls with LL (Lewis lung carcinoma model) cells.; format: functional, Mus musculus
Procedure, shortened: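 Groups of 6. Optimal dose is in mg/kg per day. ILSmax is the % lifespan increase over untreated tumor-bearing controls at the optimal dose; above 40% counted significant. Cures are 60-day survivors.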

[7] = test system: Lewis lung carcinoma cell line; experiment: Optimal dose to inhibit the LL (Lewis lung carcinoma model) cells in vivo after intraperitoneal administration.; format: functional, Mus musculus; design: unit: mg/kg/day
Procedure, shortened: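 Mice were inoculated iv with 10^6 Lewis lung carcinoma cells. OD is the optimal dose in mg/kg per day. Lifespan increase above 40% is significant, and long-term survival was scored at 60 days.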

[8] = The compound was evaluated for its acid dissociation constant; format: ADME
HCT-8 = experiment: Ability to inhibit the growth of human colon tumor HCT-8 cells in vitro.; format: functional, cell-based; procedure, shortened: as §2
Mus musculus = organism: Mus musculus; experiment: Percent increase in life span of the drug treated tumor bearing animals vs nontreated tumor bearing controls was determined against P388/ADR cells;NA= not active; format: functional, organism-based
Procedure, shortened: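 Mice were inoculated ip with 10^6 P388 or ADR/P388 cells. OD is the optimal dose in mg/kg per day. ILSmax is the % lifespan increase over untreated tumor-bearing controls at the OD; above 20% is significant. Long-term survival was scored at 50 days.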

SMILES	OD (P388/ADR [1])	ILS max (P388 [2])	IC50 (L1210) [nM]	Rm [3]	ILS max (P388/ADR [4])	Log K (poly[d(A-T)])	OD (P388 [5])	ILS max [6]	OD [7]	pKa [8]	IC50 (HCT-8) [nM]	ILS max (Mus musculus)
CNC(=O)c1cccc2c(Nc3ccc(NC(=O)OC)cc3NC)c3cccc(OC)c3nc12	45	92	1750	0.45	31	6.95	65	47	65	–	–	–
COC(=O)Nc1ccc(Nc2c3ccccc3nc3ccccc23)c(OC)c1	45	86	–	0.5	33	6.24	30	–	–	7.93	–	–
CNc1cc(NC(=O)OC)ccc1Nc1c2ccc(Cl)cc2nc2c(C)cccc12	45	173	185	0.67	79	7.52	45	143	45	–	330	–
CNc1cc(NC(=O)OC)ccc1Nc1c2ccc(C)cc2nc2c(C)cccc12	13.3	181	44	0.51	33	6.95	20	171	20	–	80	–
CNc1cc(NC(=O)OC)ccc1Nc1c2ccc(F)cc2nc2c(C)cccc12	65	43	520	0.52	47	7.37	65	126	45	–	610	–
COC(=O)Nc1ccc(Nc2c3ccccc3nc3ccccc23)c(N(C)C)c1	30	20	–	0.56	–	5.88	45	–	–	7.85	–	inactive
CNc1cc(NC(=O)OC)ccc1Nc1c2ccc(Br)cc2nc2c(OC)cccc12	65	98	360	0.55	20	6.43	65	31	100	–	–	–
CNc1cc(NC(=O)OC)ccc1Nc1c2ccccc2nc2cc(F)ccc12	100	110	200	0.63	21	5.77	65	83	100	–	420	–
CNc1cc(NC(=O)OC)ccc1Nc1c2ccccc2nc2c(F)cccc12	100	103	1400	0.37	43	5.82	65	77	65	–	2800	–
CNc1cc(NC(=O)OC)ccc1Nc1c2ccc(F)cc2nc2c(OC)cccc12	45	125	940	0.45	–	6.27	100	52	45	–	1600	inactive
COc1cc(NP(=O)(OC)OC)ccc1Nc1c2ccccc2nc2ccccc12	8.9	67	–	0.37	–	6.18	8.9	–	–	8.21	–	inactive
CN(C)c1cc(NS(C)(=O)=O)ccc1Nc1c2ccccc2nc2ccccc12	100	–	–	0.41	41	–	166	–	–	–	–	–
CNc1cc(NC(=O)OC)ccc1Nc1c2ccccc2nc2c(C(N)=O)cccc12	100	32	1600	0.06	–	6	100	–	65	–	3600	–
COc1cc(NC(C)=O)ccc1Nc1c2ccccc2nc2ccccc12	8.9	50	–	0.3	–	6.1	13.3	–	–	7.79	–	inactive
CNc1cc(NC(=O)OC)ccc1Nc1c2ccccc2nc2cc(Br)ccc12	45	101	341	0.7	29	6.87	45	86	45	–	800	–
CNc1cc(NC(=O)OC)ccc1Nc1c2ccccc2nc2cc([N+](=O)[O-])ccc12	20	48	5060	0.4	–	6.58	30	49	65	–	–	inactive
CNc1cc(NC(=O)OC)ccc1Nc1c2ccccc2nc2cc(I)ccc12	100	92	110	0.65	–	6.12	45	68	65	–	350	inactive
CNc1cc(NC(=O)OC)ccc1Nc1c2ccc(Br)cc2nc2c(C)cccc12	45	286	180	0.69	42	7.52	45	82	30	–	230	–
CNc1cc(NS(C)(=O)=O)ccc1Nc1c2ccccc2nc2ccccc12	13.3	–	–	0.17	–	–	–	–	–	–	–	inactive
CNc1cc(NC(=O)OC)ccc1Nc1c2ccc(Cl)cc2nc2c(OC)cccc12	100	177	660	0.54	73	6.93	100	133	65	–	1100	–
CNc1cc(NC(=O)OC)ccc1Nc1c2ccccc2nc2cc(Cl)ccc12	65	104	174	0.73	35	6.13	65	92	45	–	550	–
CNc1cc(NC(=O)OC)ccc1Nc1c2ccccc2nc2c(C)cccc12	20	114	101	0.56	43	6.74	13.3	122	20	–	190	–
CNc1cc(NC(=O)OC)ccc1Nc1c2ccccc2nc2c(OC)cccc12	30	98	540	0.41	35	6.57	30	167	30	–	630	–
CNc1cc(NC(C)=O)ccc1Nc1c2ccccc2nc2ccccc12	65	96	–	0.3	–	6.79	65	–	–	7.8	–	inactive
CNc1cc(NC(=O)OC)ccc1Nc1c2ccccc2nc2cc(OC)ccc12	65	108	170	0.45	89	6.74	45	85	45	–	330	–
CNC(=O)c1cccc2c(Nc3ccc(NC(=O)OC)cc3NC)c3cccc(C)c3nc12	30	99	1200	0.5	35	7.12	20	84	30	–	1850	–
CNC(=O)c1cccc2c(Nc3ccc(NC(=O)OC)cc3NC)c3ccccc3nc12	65	60	840	0.43	–	6.48	65	58	65	–	2750	–
COP(=O)(Nc1ccc(Nc2c3ccccc3nc3ccccc23)c(N(C)C)c1)OC	100	97	–	0.44	–	6.43	100	–	–	8.17	–	inactive
CNc1cc(NC(=O)OC)ccc1Nc1c2ccc(C)cc2nc2c(OC)cccc12	45	128	11	0.61	57	7.34	45	107	65	–	–	–
COc1cc(NS(C)(=O)=O)ccc1Nc1c2ccccc2nc2ccccc12 [AMSACRINE]	–	–	–	0.18	–	–	–	–	–	–	–	inactive
